UCH37 inh = human UCH37 deubiquitinating enzyme inhibition; inhibition, % (no concentration beside the values); 0.33% of 330,000 active; purified proteasome/UCH37, Ub-AMC cleavage fluorescence; Q9Y5K5;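 active = mean inhibition over replicate wells above about 20%, limit read from the data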;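 note: 0% = compound-free wells with enzyme and 100% = wells lacking proteasome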
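Material: human UCH37 enzyme supplied as purified proteasome complex / Amount: 0.15 nM proteasome as dispensed / Buffer or medium: pH 7.4 Tris-HCl (50 mM) with ovalbumin, ATP-MgCl2, DTT / Times: preincubation 30 min, reaction 25 min, room temperature / Technique: AMC fluorescence from Ub-AMC cleavage, excitation 355 nm, emission 460 nm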
UBC13 polyUb = inhibitors of human UBC13 polyubiquitin chain formation. 0.47% of 330,000 active. P61088. TR-FRET. inhibition, % at 20 µM. AID 485273; in the data active = inhibition above about 45%, passing the limit was not always enough; inconclusive = no clear call, values can overlap the other calls
PREPL inhibitor = inhibitors of human prolyl oligopeptidase-like enzyme PREPL. 0.68% of 320,000 active. inhibition, % at 5.96 µM. recombinant PREPL, fluorescence polarization activity-based probe. Q4J6C6;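 note: 0% = enzyme with DMSO and 100% = wells lacking enzyme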
Apaf-1 inh = human Apaf-1 inhibition; inhibition, % at 20 µM; 0.71% of 330,000 active; reconstituted apoptosome caspase-3 activity, DEVD-Rh110 fluorescence; O14727; active = inhibition of at least 40% at 20 µM;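 note: plate controls were DMSO wells for no effect and DEVD-CHO caspase inhibitor wells for full effect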
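Material: reconstituted apoptosome with Apaf-1, cytochrome c, caspase-9, procaspase-3, dATP / Buffer or medium: pH 7.5 Hepes buffer with CHAPS, BSA, DTT / Also added: cytochrome c with DEVD-Rh110 / Schedule: compound with Apaf-1, dATP, procaspase-3 30 min, then 50 min reaction, room temperature / Technique: rhodamine 110 fluorescence at Ex 480/Em 540 nm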
PREPL inh cf = human PREPL inhibition, confirmation; inhibition, % at 5.96 µM; 67% of 2,000 active; shares compounds with PREPL inhibitor; recombinant PREPL, fluorescence polarization activity probe;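 note: 0% = protein with DMSO and 100% = wells lacking protein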
Starred values were filed as active, the others as inactive; u = inconclusive; x = not tested or not shown. In the library only some 1.5% were active in any assay of this set; here they are far more common. Cut-off read from the data, not from the text of the source, unless noted: active = inhibition above about 43%; inactive = the rest.

SMILES | UCH37 inh | UBC13 polyUb | PREPL inhibitor | Apaf-1 inh | PREPL inh cf
O=C(CN1CCCc2ccccc21)NN=Cc1ccccc1O | -1 | x | x | x | x
CC(C)Nc1ccc(Nc2ccnc3cc4ccccc4cc23)cc1 | 10 | -93 | 60* | 16 | 62*
N#CCCN(CCC#N)C(=O)C1c2ccccc2Oc2ccccc21 | x | 1 | 82* | -7 | 5
NCCCn1c(C(=O)c2cc(Cl)c(N)c(Cl)c2)c2ccc([N+](=O)[O-])cc2[n+]1[O-] | 2 | 15 | 61* | 34 | 69*
COc1ccccc1/C=C\C(=O)NCC(=O)NN=C(C)Cc1ccccc1 | -10 | x | x | x | x
COc1cccc(C=Nn2c(CO)nc3ccccc32)c1OC | 1 | x | x | x | x
COc1ccc(/C=C/C(=O)Oc2ccc(C=NNC(=O)COc3c(C)cccc3C)cc2)cc1 | -4 | x | x | x | x
Cc1c(C(=O)O)cccc1-c1ccc(C=Nn2cnnc2)o1 | -12 | x | x | x | x
CCCn1c(SCC(=O)c2c[nH]c3ccccc23)nnc1-c1ccncc1 | 6 | -2 | 44* | 15 | 35
O=C(Cn1cnc2ccccc21)NN=Cc1cccnc1 | -1 | x | x | x | x
CCOCCCNc1nc2c(-c3ccccc3)nnn2c2ccccc12 | -225 | 32 | 2 | 9 | x
Nc1[nH]nc2c1NN(c1ccc(Cl)cc1Cl)N2 | 3 | -20 | 43* | 21 | 13
O=C(C[C@H]1C/C=C\C[C@@H](Cc2ccc(F)cc2)C(=O)OC[C@H]2CCCN2C1=O)N[C@@H](CO)Cc1ccccc1 | 0 | 20 | 60* | 6 | 51*
COc1cc(/C=N/n2c(C)n[nH]c2=S)ccc1OCc1ccc(F)cc1 | x | -2 | 50* | 17 | 42
COC(=O)CCC(=O)OC1(C)C(=O)C2=CN(Cc3ccccc3)C(c3ccc(OC)cc3)=CC2=C(Br)C1=O (stereo not drawn) | 5 | -85 | 46* | 31 | 42
COc1cc(/C=N\n2nnnc2N)ccc1OCc1ccc(F)cc1 | x | 17 | 31 | 14 | x
O=C(CNC(=O)c1ccco1)NCC(c1ccco1)N1CCCCC1 (stereo not drawn) | -4 | 10 | 73* | 14 | 13
COc1ccc2[nH]c3c(N4CCC(O)(c5cccc(C(F)(F)F)c5)CC4)ncnc3c2c1 | -62 | 7 | 50* | 22 | 45*
Oc1c(CN2CCOCC2)cc(COCc2ccccc2)c2cccnc12 | -4 | x | 56* | x | 65*
COc1cccc(C=NN=C(N)c2nonc2N)c1O | 4 | x | x | x | x
CCOC(=O)C1=C(CC)OC(N)=C(C#N)C1c1ccc(OC)c(C)c1OC (stereo not drawn) | 4 | 1 | 12 | 11 | x
CCN1C(=O)C(=c2sc(=C3Sc4ccccc4N3C)c(=O)n2C)N(C)C1=S | 4 | x | x | x | x
N=C1/C(=C\c2ccc(OC(=O)c3ccccc3Cl)cc2)C(=O)N=C2SC(N3CCOCC3)=NN12 | 9 | -29 | 53* | 19 | 16
Cc1[nH]n(-c2cccc(Cl)c2)c(=O)c1C=Nn1c(C)nc2ccccc2c1=O | 0 | x | x | x | x
O=C(NN=Cc1cccnc1)c1cccc(NC(=O)c2ccc(Cl)cc2)c1 | 5 | x | x | x | x
SMILES | UCH37 inh | UBC13 polyUb | PREPL inhibitor | Apaf-1 inh | PREPL inh cf
Cc1cc(C)nc(N=C(N)Nc2ccc(-c3ccccc3)cc2)n1 | 3 | x | x | x | x
COC(=O)c1sccc1-c1ccc(/C=N/OC(=O)c2ccccc2)o1 | x | -9 | 43* | 13 | 38
O=C(NN=Cc1cccnc1)NC12CC3CC(CC(C3)C1)C2 | 6 | x | x | x | x
CN1Cc2c(N3CCOCC3)nc3sc(C(=O)c4ccccc4)c(N)c3c2CC1(C)C | 0 | 8 | 61* | 4 | 64*
Cc1ccc(N(Cc2ccccc2)C(=O)c2cccc(S(=O)(=O)N3CC(C)OC(C)C3)c2)cc1 (stereo not drawn) | 2 | -6 | 12 | 30 | x
COc1ccc(C=NNC(=O)c2cccc(NC(=O)c3ccccc3)c2)c(C(=O)O)c1OC | 5 | x | x | x | x
Cc1cc(C)cc(NC(=O)CCNS(=O)(=O)c2cc(Br)cnc2N)c1 | 1 | 2 | -11 | -1 | x
CCOC(=O)c1[nH]c2cc(OC)c(OC)cc2c1NC(=O)CN1CCN(c2ccc(OC)cc2)C(C)C1 (stereo not drawn) | x | 4 | 85* | 12 | 78*
COc1ccc(Nc2nc(N3CCCCC3)c3ccccc3n2)cc1 | -7 | 31 | 60* | 39 | 43
O=C(Cc1ccc([N+](=O)[O-])cc1)N/N=C/c1cccnc1 | x | -1 | 0 | -19 | x
CCc1cc(Cn2nc(-c3ccccc3C)cc2C(=O)O)on1 | 2 | 15 | 0 | -6 | x
O=C(C[n+]1ccc2ccccc2c1)c1cccc2ccccc12 | 2 | -20 | 52* | 17 | 3
COc1ccc2cc1Oc1ccc(cc1)C[C@H]1c3cc(c(OC)cc3CCN1C)Oc1c(OC)c(OC)cc3c1[C@H](C2)N(C)CC3 | 1 | 27 | 61* | 32 | 60*
C[n+]1ccccc1/C=C/c1cc(Br)ccc1O | 9 | -21 | 44* | 18 | 30
CCN(CC)c1nc2c3c(nc4c(c3c1C#N)CC(=O)N4c1ccc(Cl)cc1)NC(C)=N2 | -181 | -62 | 66* | 17 | 65*
CC1CCC(C(C)C)C(OC(=O)Cn2c(-c3ccc(Cl)cc3)[n+](C)c3ccccc32)C1 (stereo not drawn) | 7 | 25 | 43* | 15 | 47*
CN1CCN(c2ccc(NC(=O)COc3ccc4ccccc4c3)cc2)CC1 | 6 | 8 | 52* | 9 | 58*
Cc1ccccc1OCC(=O)Nc1ccc(N2CCN(C(=O)c3ccco3)CC2)cc1 | 1 | -8 | 58* | 9 | 48*
O=C(NN=Cc1cn(-c2cccs2)nc1-c1ccccc1)c1ccccc1Cl | 5 | x | x | x | x
O=C1N[C@@H](c2ccccc2)COC(=O)[C@H](Cc2ccc(F)cc2)CC/C=C/C[C@@H]1CC(=O)N(CCO)Cc1ccccc1 | 3 | 7 | 57* | 29 | 46*
COc1ccc2c(c1)CCc1sc(NC(=O)c3ccco3)nc1-2 | 0 | -6 | 15 | 8 | x
COc1cc(/C=C2/C(=N)N3OC(C)=CC3=NC2=O)ccc1OC(=O)c1ccco1 | 1 | 5 | 46* | -2 | 60*
CCOc1cc(N2CCOCC2)c(OCC)cc1NC(=O)CN1C(=O)NC(Cc2ccccc2)C1=O (stereo not drawn) | 4 | -2 | 54* | -1 | 56*
O=C(COc1ccccc1C(=O)N/N=C\c1ccc(O)c(O)c1)N/N=C/c1ccc(O)c(O)c1 | x | 11 | 83* | 7 | 32
CC(=O)c1c(C(C)=O)c(C)n(-c2cccc([N+](=O)[O-])c2)c1C | 1 | 0 | 13 | 5 | x
O=C(CCN1C(=O)S/C(=C\C=C\c2ccccc2)C1=O)Nc1ccc(O)cc1 | 1 | -1 | 43* | 2 | 34
CC(=O)/C(=C/N(C)C)C(=O)Nc1ccc(Cl)cc1Cl | 4 | 1 | -4 | 5 | x
Cc1c(O)ccc(/C=N/Nc2nc(-c3cccnc3)nc3ccccc23)c1O | x | -26 | 72* | -1 | 72*
C#CCOCCOCCOCCNc1nc(N2CCN(C(=O)[C@H](CCCCN)n3cc([C@@H](N)CO)nn3)CC2)nc(N2CCN(C(=O)[C@H](Cc3cc4ccccc4[nH]3)n3cc([C@@H](N)CC(C)C)nn3)CC2)n1 | 5 | 100* | 52* | -6 | 51*
ON=Cc1cc2ccccc2n1Cc1ccccc1F | -2 | x | x | x | x

Screening data (PubChem)
